This note sets out measurements from PMC11740949 (Bioconjugate Chemistry, 2024).

The target of the assay is T1, recombinant murine FAP (Mus musculus, UniProt P97321).
T1 sequence (P97321 1-761): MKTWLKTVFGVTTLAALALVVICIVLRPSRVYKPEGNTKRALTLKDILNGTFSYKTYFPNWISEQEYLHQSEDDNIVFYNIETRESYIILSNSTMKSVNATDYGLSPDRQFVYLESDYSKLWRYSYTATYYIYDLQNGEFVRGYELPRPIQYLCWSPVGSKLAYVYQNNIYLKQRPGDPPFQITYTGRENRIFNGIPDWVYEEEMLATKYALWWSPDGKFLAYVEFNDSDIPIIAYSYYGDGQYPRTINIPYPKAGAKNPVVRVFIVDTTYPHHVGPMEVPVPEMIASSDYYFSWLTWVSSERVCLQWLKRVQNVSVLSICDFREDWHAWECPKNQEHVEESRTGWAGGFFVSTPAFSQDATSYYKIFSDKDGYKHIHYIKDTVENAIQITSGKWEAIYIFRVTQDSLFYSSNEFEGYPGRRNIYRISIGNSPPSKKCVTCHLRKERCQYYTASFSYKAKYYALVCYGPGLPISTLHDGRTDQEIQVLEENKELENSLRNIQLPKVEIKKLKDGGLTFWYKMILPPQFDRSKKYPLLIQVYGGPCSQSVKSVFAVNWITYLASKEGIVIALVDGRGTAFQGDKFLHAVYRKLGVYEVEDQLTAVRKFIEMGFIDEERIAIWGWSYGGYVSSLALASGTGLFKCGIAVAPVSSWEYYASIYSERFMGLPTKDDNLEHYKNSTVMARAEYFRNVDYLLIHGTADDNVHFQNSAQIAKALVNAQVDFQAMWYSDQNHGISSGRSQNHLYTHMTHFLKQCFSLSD
Nature of the assay: FAP inhibition assay with fluorogenic substrate Z-Gly-Pro-AMC. As to conditions: three-parameter fit. It counts as biochemical. In outline:
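Recombinant mouse FAP at 0.01 μg/100 μL in 50 mM Tris, 1.0 M NaCl, 0.1% BSA (w/v), pH 7.5. Test compound was serially diluted 1:5 (10 pM–10 μM) and preincubated with the enzyme for 30 min at 37 °C. Z-Gly-Pro-AMC was then added (10 μL of a 100 μM solution) for 60 min at 37 °C, and fluorescence was read at Ex 380/Em 460. Activity was scaled to no-inhibitor and no-enzyme wells, and IC50 came from a three-parameter inhibitor-vs-response fit.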

What is called IC50 is the concentration that gives 50% inhibition. Take `N#C[C@@H]1CC(F)(F)CN1C(=O)CNC(=O)c1ccnc2ccc(OCCCN3CCN(C(=O)CN4CCN(CC(=O)O)CCN(CC(=O)O)CCN(CC(=O)O)CC4)CC3)cc12` [FAPi-4]: the concentration for half-maximal inhibition (IC50) was determined as 0.59 nM.
